High-throughput results from PubChem BioAssay.
In the library only some 1.2% were active in any assay of this set; here they are far more common.
CAL PDZ FP-1 – human CAL PDZ-peptide interaction inhibition; Q9HD26; purified CAL PDZ, TMR-peptide fluorescence polarization, 1 h; inhibition, % at 20 µM; hit rate 0.02% among 330,000; AID 504414;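 active = highest replicate inhibition of at least 40%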;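 also: plate controls were DMSO neutral control wells for no effect and unlabeled competitor peptide control wells for full effect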
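Assay system – tagged CAL PDZ protein CerCALP, purified · Timing – 1 h at RT · Compound – single point, 20 µM · Measured by – fluorescence polarization from S- and P-plane intensities, G-factor corrected · Evaluation – inhibition from polarization loss · Probe or stimulus – TMR reporter peptide T*-PRC34 · Buffer or medium – pH 7.4 phosphate-saline buffer, reducing agent, detergent, IgG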
CAL PDZ FP-2 – CAL PDZ (human) peptide binding inhibition | Q9HD26 | purified CAL PDZ, TMR-peptide fluorescence polarization, 1 h | inhibition, % at 24.9 µM | hit rate 0.92% among 300,000 | AID 602252;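 active = mean inhibition of at least 30% with at least half of replicates also reaching 30%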;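 also: 0% = DMSO neutral control and 100% = excess unlabeled competitor peptide PRC23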
ARNT-TACC3 inh – disruptors of human ARNT/TACC3 interaction. Q9Y6A5. AlphaScreen His-ARNT PAS-B/GST-TACC3 binding, luminescence; TACC3 fragment carries E629A point mutation. inhibition, % at 9.99 µM. hit rate 0.66% among 390,000;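 active = mean inhibition of replicates at least 50% and at least half of replicates each reaching 50%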;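 also: 0% = complete ARNT plus TACC3 wells and 100% = ARNT alone without TACC3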
AlphaScreen ctr – interferes with AlphaScreen signal, flagging false ARNT-TACC3 hits. shares compounds with ARNT-TACC3 inh. His-ARNT PASB-GST AlphaScreen artifact counter-screen, luminescence. AC50, µM (series often up to 68 µM), for inactives: at the highest dose activity change, negative = signal decrease. hit rate 50% among 1,200. AID 651705;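 active = every separate test run was called active for a drop in luminescence, with AC50 within twice the top valid dose, actives reach about 71 µM in these data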
* = called active by the depositor; [ ] = another dose, or the depositor's remark.

`Cc1noc(C)c1NC(=O)N(C)C[C@H]1Oc2ccc(NC(=O)NC3CCCCC3)cc2CC(=O)N([C@@H](C)CO)C[C@H]1C` gave ARNT-TACC3 inh 9.
Screening Cc1cc(C)c(NC(=O)CSc2nnc(-c3ccccn3)n2N)c(Cl)c1 returned CAL PDZ FP-1 -5, CAL PDZ FP-2 0, ARNT-TACC3 inh 54* and AlphaScreen ctr -21%.
Screening CC(C)C(C(=O)Nc1ccccc1)N1C(=O)c2ccccc2C1=O (stereo not given) returned CAL PDZ FP-1 -1 and ARNT-TACC3 inh 9.
`CCNc1nc(NCC)nc(OCCOC(C)=O)n1` gave CAL PDZ FP-1 1, CAL PDZ FP-2 -3 and ARNT-TACC3 inh -6.
CC(C)NC(=O)Nc1ccc2c(c1)C(=O)N([C@@H](C)CO)C[C@H](C)[C@@H](CN(C)C(=O)c1ccccc1)OCCCC[C@H](C)O2 was read as ARNT-TACC3 inh -5.
FC(F)(F)c1cnc(-c2cnc(-c3ccccn3)nc2)c(Cl)c1 was read as CAL PDZ FP-1 -1, CAL PDZ FP-2 -3, ARNT-TACC3 inh 55* and AlphaScreen ctr -16%.
COCCNC(=O)C[C@@H]1C[C@H]2c3cc(NC(=O)Nc4ccc(C(F)(F)F)cc4)ccc3O[C@H]2[C@@H](CO)O1 was read as ARNT-TACC3 inh 1.
COc1ccc(NC(=O)CCN2CCN(S(=O)(=O)c3ccc(F)cc3)CC2)cc1 was read as CAL PDZ FP-1 -1 and ARNT-TACC3 inh 2.
For c1ccc(N2CCN(Cc3ccnc4ccccc34)CC2)cc1 the results were CAL PDZ FP-1 -3.
`CCOC(=O)C1CCCN(c2c(NCCN(CC)c3ccccc3)c(=O)c2=O)C1` (stereo not given) gave CAL PDZ FP-1 -1.
Screening O=C(Oc1c(CN2CCOCC2)cc(Cl)c2cccnc12)c1ccccc1Br returned CAL PDZ FP-1 0, CAL PDZ FP-2 4, ARNT-TACC3 inh 63* and AlphaScreen ctr 33µM*.
For C[C@@H]1CN([C@H](C)CO)C(=O)Cc2cc(NC(=O)NC3CCCCC3)ccc2O[C@@H]1CN(C)C the results were ARNT-TACC3 inh 34.
CCOc1cc(CNCc2ccccc2)ccc1OCC(=O)NC1CCCCC1 was read as CAL PDZ FP-1 -1 and CAL PDZ FP-2 4.
`Cc1ccc(OCCCn2c(CO)nc3ccccc32)cc1` gave CAL PDZ FP-1 -1, CAL PDZ FP-2 5 and ARNT-TACC3 inh -1.
Screening CN(C)CCN(C(=O)c1ccc2c(c1)CCCC2)c1nc2cc3c(cc2s1)OCCO3 returned CAL PDZ FP-1 -2, CAL PDZ FP-2 -3, ARNT-TACC3 inh 52* and AlphaScreen ctr 24µM*.
Screening C[C@H](CO)N1C[C@H](C)[C@@H](CN(C)C(=O)Nc2ccc3c(c2)OCO3)Oc2ccc(NC(=O)CCN3CCOCC3)cc2CC1=O returned ARNT-TACC3 inh 50* and AlphaScreen ctr -14%[42 µM].
Screening Cc1ccccc1CS(=O)(=O)Cc1ccc(C(=O)NCc2ccccn2)o1 returned CAL PDZ FP-1 0, CAL PDZ FP-2 -2, ARNT-TACC3 inh 53* and AlphaScreen ctr -13%.
COc1cccc2c1C(=O)C=C(C)C2=O was read as CAL PDZ FP-1 -1 and ARNT-TACC3 inh 8.
Screening CC(C)NC(=O)Nc1ccc2c(c1)C(=O)N([C@H](C)CO)C[C@@H](C)[C@@H](CN(C)C(=O)Nc1ccccc1)OCCCC[C@@H](C)O2 returned ARNT-TACC3 inh 66* and AlphaScreen ctr -3%[38 µM].
`COC(=O)C(CC#Cc1ccc2c(c1)[C@]1(C(=O)N2)[C@H](C(=O)N2CCCCCCC2)[C@H]2C(=O)O[C@H](c3ccccc3)[C@H](c3ccccc3)N2[C@@H]1c1ccc(OCCO)cc1)C(=O)OC` gave ARNT-TACC3 inh 35.
`CN(C)C(=O)C[C@@H]1C=C[C@@H](NC(=O)C2CCC2)[C@H](CO)O1` gave ARNT-TACC3 inh -5.
Screening O=C(O)COc1ccccc1/C=N/NC(=O)c1cc(-c2ccc(Cl)cc2)nc2ccccc12 returned CAL PDZ FP-1 -8, CAL PDZ FP-2 -3, ARNT-TACC3 inh 41* and AlphaScreen ctr 56µM*.
For O=C(C[C@@H]1C[C@@H]2c3cc(NC(=O)C4CCOCC4)ccc3O[C@@H]2[C@@H](CO)O1)NCc1ccccc1 the results were ARNT-TACC3 inh -12.
`C[C@@H](NC(=O)[C@H]1[C@H](CO)[C@H]2Cn3c(ccc(-c4cccnc4)c3=O)[C@H]2N1C)c1ccccc1` gave ARNT-TACC3 inh 1.
`O=C(Nc1ncn[nH]1)C(F)(F)C(F)F` gave CAL PDZ FP-1 -1, CAL PDZ FP-2 -1 and ARNT-TACC3 inh 27.
Screening COc1ccc(S(=O)(=O)Nc2cccc3c2O[C@@H](CN(C)C(=O)Nc2ccccc2)[C@H](C)CN([C@H](C)CO)C3=O)cc1 returned ARNT-TACC3 inh 4.
CC(=O)N1[C@@H]2c3ccc(C4=CCCC4)c(=O)n3C[C@@H]2[C@@H](CO)[C@@H]1C(=O)Nc1ccccc1 was read as ARNT-TACC3 inh 2.
